The source of these data is ChEMBL document CHEMBL3621120, “Discovery of ((4-(5-(Cyclopropylcarbamoyl)-2-methylphenylamino)-5-methylpyrrolo[1,2-f][1,2,4]triazine-6-carbonyl)(propyl)carbamoyloxy)methyl-2-(4-(phosphonooxy)phenyl)acetate (BMS-751324), a Clinical Prodrug of p38α MAP Kinase Inhibitor” (J Med Chem, 2015).

By Cmax is commonly meant the highest concentration seen after dosing. In general, AUC refers to the area under the concentration-time curve, a measure of exposure.

Structures are written as SMILES.

The target of series [1] is T1, Alkaline phosphatase, placental type (Homo sapiens, UniProt P05187). The experiment in a line: Stability assessed as human placental ALP-mediated drug degradation by measuring compound remaining level in pH 7.5 tris buffer at 10 uM incubated for 1 hr by LC/MS/MS method. The class given is ADME. As to conditions: read-out: Stability. A digest of the protocol: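 Human placental ALP at 1 unit/mL, test compound at 10 µM in 89 mM tris pH 7.5, 37 °C. Run in triplicate, started by adding compound. Aliquots taken at 0, 15, 30 and 60 min and quenched into 10 mM EDTA plus acetonitrile. After centrifugation at 4 °C, percent remaining measured by LC/MS/MS.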
T1 sequence (P05187 whole entry): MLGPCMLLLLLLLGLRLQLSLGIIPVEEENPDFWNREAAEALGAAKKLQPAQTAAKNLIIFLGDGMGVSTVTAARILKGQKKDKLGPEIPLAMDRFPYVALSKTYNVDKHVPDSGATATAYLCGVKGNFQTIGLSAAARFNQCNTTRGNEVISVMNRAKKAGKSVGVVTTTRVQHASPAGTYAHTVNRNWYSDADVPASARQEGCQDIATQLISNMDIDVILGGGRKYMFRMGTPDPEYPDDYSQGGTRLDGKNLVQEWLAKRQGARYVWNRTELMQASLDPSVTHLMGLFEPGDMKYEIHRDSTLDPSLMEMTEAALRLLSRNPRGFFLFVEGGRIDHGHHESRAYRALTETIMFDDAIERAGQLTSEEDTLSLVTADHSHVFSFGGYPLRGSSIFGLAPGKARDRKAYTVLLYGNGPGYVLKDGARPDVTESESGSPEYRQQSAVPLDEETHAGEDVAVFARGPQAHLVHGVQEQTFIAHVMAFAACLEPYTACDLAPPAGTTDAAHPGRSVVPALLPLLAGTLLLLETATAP

Series [2] relates to Rattus norvegicus. The experiment in a line: Cmax in Sprague-Dawley rat assessed as plasma BMS-582949 level at 1 mg/kg, po dose equivalent to BMS-582949 after 24 hrs by LC/MS/MS method. It is filed as ADME, organism-based. Further details: dose 1 mg/kg, route oral; call rule not given here. As to conditions: in vivo.
The next series concerns Caco-2. As to the kind of experiment: Drug level in apical side of human Caco2 cells incubated at 37 degC for 2 hrs. The class given is ADME, cell-based. Conditions: caco-2, 2 h. In a few lines: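 Compounds loaded on apical side of Caco-2 monolayers and incubated at 37 °C for 2 h; prodrug, intermediate and parent measured on apical and basal sides.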
In series [3] the test system is Rattus norvegicus. As to the kind of experiment: Cmax in Sprague-Dawley rat assessed as plasma BMS-582949 level at 100 mg/kg, po dose equivalent to BMS-582949 after 24 hrs by LC/MS/MS method. The class given is ADME, organism-based. Further details: dose 100 mg/kg, route oral. Conditions: in vivo.
Series [4] deals with Cynomolgus monkey. As to the kind of experiment: AUC in cynomolgus monkey assessed as plasma BMS-582949 level at 30 mg/kg, po dose equivalent to BMS-582949 after 24 hrs by LC/MS/MS method. As to conditions: in vivo. It is filed as ADME, organism-based, Macaca fascicularis. Further details: time < 24 hr, dose 30 mg/kg, route oral. A digest of the protocol: (§1)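 Three overnight-fasted male cynomolgus monkeys (4.2-5.2 kg) given prodrug by oral gavage at 10 or 30 mg/kg, 5 mL/kg methocel suspension, one-week washout between doses. Femoral artery blood pre-dose and 0.25-24 h post-dose; plasma (centrifuged 4 °C) stored -20 °C and analysed by LC/MS/MS for parent.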

Series [5] deals with T2, Liver carboxylesterase (Sus scrofa, UniProt Q29550).
T2 sequence (Q29550 whole entry): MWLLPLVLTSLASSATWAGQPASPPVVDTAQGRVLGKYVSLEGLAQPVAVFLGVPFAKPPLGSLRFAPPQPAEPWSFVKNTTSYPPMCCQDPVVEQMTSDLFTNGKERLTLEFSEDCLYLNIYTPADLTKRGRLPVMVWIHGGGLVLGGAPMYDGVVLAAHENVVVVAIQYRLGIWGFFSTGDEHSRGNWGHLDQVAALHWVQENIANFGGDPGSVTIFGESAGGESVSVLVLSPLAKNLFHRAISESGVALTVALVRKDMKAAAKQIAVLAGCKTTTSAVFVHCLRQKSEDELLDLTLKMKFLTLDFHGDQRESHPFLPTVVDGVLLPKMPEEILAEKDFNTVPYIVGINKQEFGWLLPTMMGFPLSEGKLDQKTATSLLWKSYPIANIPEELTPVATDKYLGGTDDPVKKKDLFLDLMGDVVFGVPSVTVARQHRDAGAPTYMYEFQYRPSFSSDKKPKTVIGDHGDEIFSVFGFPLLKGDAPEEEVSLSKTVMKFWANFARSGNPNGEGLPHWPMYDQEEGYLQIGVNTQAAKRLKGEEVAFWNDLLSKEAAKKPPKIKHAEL
The experiment in a line: Stability assessed as porcine liver esterase-mediated drug degradation by measuring compound remaining level in pH 7.4 potassium phosphate buffer at 10 uM incubated for 0.25 hrs by LC/MS/MS. It is filed as ADME, tissue-based. Conditions: pig, read-out: Stability. A digest of the protocol:
(§2)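 Porcine liver esterase with substrate at 10 µM in 89 mM potassium phosphate pH 7.4, 37 °C. Reaction started by adding compound. Aliquots taken at 0, 15, 30 and 60 min and quenched with acetonitrile. After centrifugation at 4 °C, percent remaining quantified by LC/MS/MS.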

Series [6] has as its target T1, Alkaline phosphatase, placental type. As to the kind of experiment: Stability assessed as human placental ALP-mediated drug degradation by measuring compound remaining level in pH 7.5 tris buffer at 10 uM incubated for 1 hr in presence of HALT phosphatase inhibitor cocktail by LC/MS/MS method. As to conditions: pH 7.5, with HALT phosphatase inhibitor cocktail. It is filed as ADME. In a few lines:
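Human placental ALP (1 unit/mL) with HALT phosphatase inhibitor cocktail at 100x dilution, added before the test compound (10 µM). Buffer 89 mM tris pH 7.5, 37 °C, triplicate. Sampled at 0, 15, 30 and 60 min, quenched with EDTA and acetonitrile, centrifuged, and percent remaining determined by LC/MS/MS.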

For series [7], the system named is Cynomolgus monkey. As to the kind of experiment: Cmax in cynomolgus monkey assessed as plasma BMS-582949 level at 10 mg/kg, po dose equivalent to BMS-582949 after 24 hrs by LC/MS/MS method. The class given is ADME, organism-based, Macaca fascicularis. Further details: dose 10 mg/kg, route oral. Conditions: in vivo. A digest of the protocol:
as §1

In series [8] the test system is Rattus norvegicus. As to the kind of experiment: Cmax in Sprague-Dawley rat assessed as plasma BMS-582949 level at 10 mg/kg, po dose equivalent to BMS-582949 after 24 hrs by LC/MS/MS method. It is filed as ADME, organism-based. Further details: dose 10 mg/kg, route oral. As to conditions: in vivo.
In series [9] the test system is Rattus norvegicus. As to the kind of experiment: AUC in Sprague-Dawley rat assessed as plasma BMS-582949 level at 100 mg/kg, po dose equivalent to BMS-582949 after 24 hrs by LC/MS/MS method. The class given is ADME, organism-based. Further details: time < 24 hr, dose 100 mg/kg, route oral. As to conditions: in vivo.
Series [10] deals with Rattus norvegicus. The experiment in a line: Bioavailability in Sprague-Dawley rat assessed as plasma BMS-582949 level at 10 mg/kg, po dose equivalent to BMS-582949 after 24 hrs by LC/MS/MS method. It is filed as ADME, organism-based. As to conditions: in vivo.
Series [11] relates to Rattus norvegicus. As to the kind of experiment: Bioavailability in Sprague-Dawley rat assessed as plasma BMS-582949 level at 100 mg/kg, po dose equivalent to BMS-582949 after 24 hrs by LC/MS/MS method. The class given is ADME, organism-based. Conditions: in vivo.
For series [12], the target named is T2, Liver carboxylesterase. The experiment in a line: Stability assessed as porcine liver esterase-mediated drug degradation by measuring compound remaining level in pH 7.4 potassium phosphate buffer at 10 uM incubated for 1 hr by LC/MS/MS. The class given is ADME, tissue-based. As to conditions: pig, read-out: Stability. A digest of the protocol: as §2
For series [13], the system named is Rattus norvegicus. As to the kind of experiment: Inhibition of LPS-induced TNFalpha level in Lewis rat at 0.03 to 10 mg/kg, po dose equivalent to BMS-582949 dosed 1 hr before LPS challenge and measured 90 mins post LPS challenge by ELISA method. The class given is functional. In a few lines: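 Male Lewis rats (200-250 g) dosed orally 1 h before IP injection of 10ug E. coli O111:B4 LPS in 1.0 mL sterile saline; prodrug as suspension in 0.75% Methocel, 0.1% Tween 80, parent in PEG 300, controls given vehicle. Blood taken 90 min after LPS; serum TNF measured by ELISA; ED50 expressed as parent equivalent.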

In series [14] the target is T2, Liver carboxylesterase. The experiment in a line: Stability assessed as porcine liver esterase-mediated drug degradation by measuring compound remaining level in pH 7.4 potassium phosphate buffer at 10 uM incubated for 0.5 hrs by LC/MS/MS. The class given is ADME, tissue-based. As to conditions: pig, read-out: Stability. A digest of the protocol:
as §2

In series [15] the test system is Rattus norvegicus. As to the kind of experiment: AUC in Sprague-Dawley rat assessed as plasma BMS-582949 level at 10 mg/kg, po dose equivalent to BMS-582949 after 24 hrs by LC/MS/MS method. It is filed as ADME, organism-based. Further details: time < 24 hr, dose 10 mg/kg, route oral. Conditions: in vivo.

As to `CCCN(C(=O)OCOC(=O)Cc1ccc(OP(=O)(O)O)cc1)C(=O)c1cn2ncnc(Nc3cc(C(=O)NC4CC4)ccc3C)c2c1C`, the results for the remaining at 1 h, 10 µM (in series [1]; in series [6]; on Liver carboxylesterase [12]) were 10.9%, 64.5% and 100%, respectively. Also, the maximum concentration (Cmax) in the series on Rattus norvegicus [2] was 0.4 µM; in the series with Rattus norvegicus [3], 122 µM; in the series on Cynomolgus monkey [7] it was 12 µM; in the series on Rattus norvegicus [8] it was 18 µM. The Drug uptake entry in the series on Caco-2 is reported as “Active”. Moreover, the area under the curve (AUC) in the series with Cynomolgus monkey [4] was 96 µM·h; with Rattus norvegicus [9] it was 875 µM·h; in the series on Rattus norvegicus [15], 78 µM·h. At Liver carboxylesterase [5], the remaining at 0.25 h, 10 µM was found to be 100%. Besides, the F with Rattus norvegicus [10] was determined as 103%; with Rattus norvegicus [11] it was 115%. For the same compound, the ED50 in the series on Rattus norvegicus [13] came to 0.89 mg. In addition, the inhibition entry in the series with Rattus norvegicus [13] is “Dose-dependent effect”. Besides, on Liver carboxylesterase [14], the remaining at 0.5 h, 10 µM worked out at 100%.
